# How the values were obtained:
# Klebsiella pneumoniae = experiment: Minimum inhibitory concentration of compound against Klebsiella pneumoniae delta 217; format: functional
# Escherichia coli [1] = experiment: Antibacterial activity againist Escherichia coli 120 infected NMRI mice after peroral administration; format: functional; conditions: po
# Procedure, shortened: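 ED50 in NMRI mice infected intraperitoneally with E. coli 120; compound given orally immediately and 5 h after infection.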
# Klebsiella aerogenes = experiment: Minimum inhibitory concentration of compound against Enterobacter aerogenes delta 220; format: functional
# Neisseria gonorrhoeae [2] = experiment: Minimum inhibitory concentration of compound against Neisseria gonorrhoeae W2; format: functional
# Procedure, shortened: (§1)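 Agar dilution on Kellogg agar, 10⁶ colony forming units, incubated 20 h at 36 °C in 5% CO₂; MIC is the lowest concentration giving no visible growth.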
# Proteus mirabilis = experiment: Minimum inhibitory concentration against Proteus mirabilis delta 89; format: functional
# Salmonella typhimurium = experiment: Minimum inhibitory concentration of compound against Salmonella Typhimurium delta 119; format: functional, Salmonella enterica subsp. enterica serovar Typhimurium; conditions: Salmonella enterica
# Escherichia coli [3] = experiment: Minimum inhibitory concentration of compound against Escherichia coli delta 120; format: functional
# Neisseria gonorrhoeae [4] = experiment: Minimum inhibitory concentration of compound against Neisseria gonorrhoeae AS 7720; format: functional; procedure, shortened: as §1
SMILES,MIC (Klebsiella pneumoniae) [µg/mL],MIC (Klebsiella aerogenes) [µg/mL],MIC (Neisseria gonorrhoeae [2]) [µg/mL],MIC (Proteus mirabilis) [µg/mL],MIC (Salmonella typhimurium) [µg/mL],MIC (Escherichia coli [3]) [µg/mL],MIC (Neisseria gonorrhoeae [4]) [µg/mL],ED50 (Escherichia coli [1]) [mg/kg]
Nc1ccc(S(=O)(=O)N2N=Cc3c(F)cccc3B2O)cc1,10,50,8,6.25,10,25,8,65
CCCS(=O)(=O)N1N=Cc2c(ccn2C)B1O,25,> 50,> 8,> 50,> 50,> 50,> 8,> 300
O=S(=O)(c1ccccc1Cl)N1N=Cc2cc(Br)sc2B1O,> 50,> 50,> 8,> 50,> 50,> 50,> 8,> 300
CC(=O)Nc1ccc(S(=O)(=O)N2N=Cc3cc(Br)ccc3B2O)c(Cl)c1,3.12,50,2,1.56,12.5,50,1,83
Cc1ccc(S(=O)(=O)N2N=Cc3ccc(Cl)cc3B2O)cc1,12.5,> 50,> 8,25,12.5,> 50,1,~50
CN(C)S(=O)(=O)N1N=Cc2ccccc2B1O,12.5,> 50,> 8,50,50,> 50,> 8,57
Cc1ccc(S(=O)(=O)N2N=Cc3sc(Br)cc3B2O)c(Cl)c1,6.25,50,1,3.12,12.5,50,0.25,39
Cc1ccccc1S(=O)(=O)N1N=Cc2sc(Br)cc2B1O,3.12,50,0.5,1.56,6.25,25,0.5,57
Cc1cc(C)c(S(=O)(=O)N2N=Cc3sc(Br)cc3B2O)c(C)c1,25,> 50,2,2.5,> 50,> 50,1,> 600
Cc1ccc(S(=O)(=O)N2N=Cc3cc4c(cc3B2O)C=NN(S(=O)(=O)c2ccc(C)cc2)B4O)cc1,> 50,> 50,> 8,50,> 50,> 50,> 8,> 300
Cc1ccc(S(=O)(=O)N2N=Cc3cc(Cl)ccc3B2O)cc1,6.25,> 50,2,3.12,3.12,25,1,~20
CC(C)CS(=O)(=O)N1N=Cc2sc(Br)cc2B1O,1.56,12.5,2,6.25,1.56,12.5,2,73

# Further compounds by falling MIC (Klebsiella pneumoniae), results first:
MIC (Klebsiella pneumoniae) [µg/mL],MIC (Klebsiella aerogenes) [µg/mL],MIC (Neisseria gonorrhoeae [2]) [µg/mL],MIC (Proteus mirabilis) [µg/mL],MIC (Salmonella typhimurium) [µg/mL],MIC (Escherichia coli [3]) [µg/mL],MIC (Neisseria gonorrhoeae [4]) [µg/mL],SMILES,ED50 (Escherichia coli [1]) [mg/kg]
1.56,25,2,0.78,3.12,10,1,Nc1ccc(S(=O)(=O)N2N=Cc3cc(Br)ccc3B2O)cc1,16
1.56,50,1,1.56,12.5,50,0.5,Cc1ccc(S(=O)(=O)N2N=Cc3sc(C)cc3B2O)c(Cl)c1,32
1.56,25,8,0.39,3.12,6.25,2,Cc1ccc2c(c1)C=NN(S(=O)(=O)c1ccc(N)cc1)B2O,5
1.25,25,1,1.56,2.5,10,0.5,CCc1cc2c(s1)B(O)N(S(=O)(=O)c1ccccc1Cl)N=C2,24
1.25,10,2,1.56,2.5,6.25,2,CCCS(=O)(=O)N1N=Cc2cc(C)ccc2B1O,73
0.78,10,1,0.39,3.12,10,1,Cc1ccc2c(c1)C=NN(S(=O)(=O)c1ccc(N)cc1Cl)B2O,14
0.31,12.5,1,0.39,0.78,3.12,0.5,CCc1cc2c(s1)C=NN(S(=O)(=O)c1ccccc1Cl)B2O,49

# From ChEMBL document CHEMBL1122708, “Preparation and antibacterial activities of new 1,2,3-diazaborine derivatives and analogues” (1984)
